Values after ≈ are worked out from the molar mass of the structure shown.
Test system: Staphylococcus aureus
Experiment: Antibacterial activity against methicilin-resistant Staphylococcus aureus USA300 FPR3757 incubated for 20 to 24 hrs by microbroth dilution assay
Format: functional
Conditions: time hrs 20-24
Procedure, shortened: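 Broth microdilution per EUCAST in Mueller-Hinton broth. Inoculum 5.0·10^5 CFU/mL, prepared from overnight single-colony cultures at OD600 0.1 then diluted 100x. Final compound concentrations 0.015–16 µg/mL. Incubation at 37 °C for 20–24 h, protected from light. MIC is the lowest concentration with no visible growth. Each replicate uses three cultures; n = 2–3.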

Row | Structure (SMILES) | MIC [µg/mL]
1 | C=C[C@]1(C)C[C@@H](OC(=O)Cn2cc(-c3cccc(-n4cnc5c(N)ncnc54)c3)nn2)[C@]2(C)[C@H](C)CC[C@]3(CCC(=O)[C@H]32)[C@@H](C)[C@@H]1O | 0.06 (≈ 0.0939 µM)
2 | C=C[C@]1(C)C[C@@H](OC(=O)Cn2cc(-c3ccc(-n4cnc5c(N)ncnc54)cc3)nn2)[C@]2(C)[C@H](C)CC[C@]3(CCC(=O)[C@H]32)[C@@H](C)[C@@H]1O | 0.5 (≈ 0.783 µM)
3 | C=C[C@]1(C)C[C@@H](OC(=O)Cn2cc(-c3cccc(CN)c3)nn2)[C@]2(C)[C@H](C)CC[C@]3(CCC(=O)[C@H]32)[C@@H](C)[C@@H]1O | 2 (≈ 3.74 µM)
4 | C=C[C@]1(C)C[C@@H](OC(=O)Cn2cc(-c3ccccc3C#N)nn2)[C@]2(C)[C@H](C)CC[C@]3(CCC(=O)[C@H]32)[C@@H](C)[C@@H]1O | 0.5 (≈ 0.942 µM)
5 | C=C[C@]1(C)C[C@@H](OC(=O)Cn2cc(-c3cccc(C#N)c3)nn2)[C@]2(C)[C@H](C)CC[C@]3(CCC(=O)[C@H]32)[C@@H](C)[C@@H]1O | 1 (≈ 1.88 µM)
6 | C=C[C@]1(C)C[C@@H](OC(=O)Cn2cc(-c3ccccc3)nn2)[C@]2(C)[C@H](C)CC[C@]3(CCC(=O)[C@H]32)[C@@H](C)[C@@H]1O | 2 (≈ 3.96 µM)
7 | C=C[C@]1(C)C[C@@H](OC(=O)Cn2cc(-c3ccccc3CN)nn2)[C@]2(C)[C@H](C)CC[C@]3(CCC(=O)[C@H]32)[C@@H](C)[C@@H]1O | 4 (≈ 7.48 µM)
8 | C=C[C@]1(C)C[C@@H](OC(=O)Cn2cc(-c3ccc(CN(CC)CC)cc3)nn2)[C@]2(C)[C@H](C)CC[C@]3(CCC(=O)[C@H]32)[C@@H](C)[C@@H]1O | 4 (≈ 6.77 µM)
9 | C=C[C@]1(C)C[C@@H](OC(=O)Cn2cc(-c3ccc(Cc4ccc(OC)cc4)cc3)nn2)[C@]2(C)[C@H](C)CC[C@]3(CCC(=O)[C@H]32)[C@@H](C)[C@@H]1O | 8 (≈ 12.8 µM)
10 | C=C[C@]1(C)C[C@@H](OC(=O)Cn2cc(-c3cccc(CO)c3)nn2)[C@]2(C)[C@H](C)CC[C@]3(CCC(=O)[C@H]32)[C@@H](C)[C@@H]1O | 0.5 (≈ 0.933 µM)
11 | C=C[C@]1(C)C[C@@H](OC(=O)Cn2cc(-c3cccc(Cc4cccc(CO)c4)c3)nn2)[C@]2(C)[C@H](C)CC[C@]3(CCC(=O)[C@H]32)[C@@H](C)[C@@H]1O | 1 (≈ 1.6 µM)
12 | C=C[C@]1(C)C[C@@H](OC(=O)Cn2cc(-c3ccc(CN4CCN(C)CC4)cc3)nn2)[C@]2(C)[C@H](C)CC[C@]3(CCC(=O)[C@H]32)[C@@H](C)[C@@H]1O | 4 (≈ 6.47 µM)
13 | C=C[C@]1(C)C[C@@H](OC(=O)Cn2cc(-c3cccc(CN(CC)CC)c3)nn2)[C@]2(C)[C@H](C)CC[C@]3(CCC(=O)[C@H]32)[C@@H](C)[C@@H]1O | 2 (≈ 3.39 µM)
14 | C=C[C@]1(C)C[C@@H](OC(=O)Cn2cc(-c3cccc(N)c3)nn2)[C@]2(C)[C@H](C)CC[C@]3(CCC(=O)[C@H]32)[C@@H](C)[C@@H]1O | 1 (≈ 1.92 µM)
15 | C=C[C@]1(C)C[C@@H](OC(=O)Cn2cc(-c3ccccc3Cc3ccc(OC)cc3)nn2)[C@]2(C)[C@H](C)CC[C@]3(CCC(=O)[C@H]32)[C@@H](C)[C@@H]1O | 2 (≈ 3.2 µM)
16 | C=C[C@]1(C)C[C@@H](OC(=O)Cn2cc(-c3cccc(Cc4cccc(CN(CC)CC)c4)c3)nn2)[C@]2(C)[C@H](C)CC[C@]3(CCC(=O)[C@H]32)[C@@H](C)[C@@H]1O | 2 (≈ 2.94 µM)
17 | C=C[C@]1(C)C[C@@H](OC(=O)Cn2cc(-c3ccc(CO)cc3)nn2)[C@]2(C)[C@H](C)CC[C@]3(CCC(=O)[C@H]32)[C@@H](C)[C@@H]1O | 0.25 (≈ 0.467 µM)
18 | C=C[C@]1(C)C[C@@H](OC(=O)Cn2cc(-c3cccc(CN4CCN(C)CC4)c3)nn2)[C@]2(C)[C@H](C)CC[C@]3(CCC(=O)[C@H]32)[C@@H](C)[C@@H]1O | 2 (≈ 3.24 µM)
19 | C=C[C@]1(C)C[C@@H](OC(=O)Cn2cc(-c3cccc(Cc4ccc(OC)cc4)c3)nn2)[C@]2(C)[C@H](C)CC[C@]3(CCC(=O)[C@H]32)[C@@H](C)[C@@H]1O | 16 (≈ 25.6 µM)
20 | C=C[C@]1(C)C[C@@H](OC(=O)Cn2cc(-c3ccc(CN)cc3)nn2)[C@]2(C)[C@H](C)CC[C@]3(CCC(=O)[C@H]32)[C@@H](C)[C@@H]1O | 2 (≈ 3.74 µM)
